The list is not random: actives were taken first. Their share in the collection is about 1.8%.
MC4R ag barr: activates human MC4R beta-arrestin recruitment; U2OS MC4R beta-arrestin complementation, luminescence; percent of melanotan II response, DMSO zero; activation, % at 8.9 µM; 360,000 tested, 0.98% active;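 active = activation above a per-plate cutoff, the mean activation of sample wells on that plate plus 3 SD, cut at about 8% in these data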
Target sequence (P32245 whole entry, looked up): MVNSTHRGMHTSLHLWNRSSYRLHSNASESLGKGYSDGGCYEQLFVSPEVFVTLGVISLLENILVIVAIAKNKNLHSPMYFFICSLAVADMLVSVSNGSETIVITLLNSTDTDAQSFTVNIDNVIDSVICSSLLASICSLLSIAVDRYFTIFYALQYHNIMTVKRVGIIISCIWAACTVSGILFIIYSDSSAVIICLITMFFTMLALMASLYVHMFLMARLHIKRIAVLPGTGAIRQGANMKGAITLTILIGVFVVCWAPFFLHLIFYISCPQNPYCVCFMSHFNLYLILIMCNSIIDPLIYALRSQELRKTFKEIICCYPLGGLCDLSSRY
NOD2-RIPK2 inh: NOD2-RIPK2 protein interaction inhibition | O43353 | 360,000 tested, 0.38% active | inhibition, % at 4.98 µM | CHO BLA complementation NOD2-RIPK2, CCF4 ratio | AID 624267; in the data active = inhibition above about 21%;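 note: 0% = vehicle only and 100% = reference blocker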
MC4R antag cAMP: human MC4R antagonism in cAMP assay. MC4R-expressing cells, MTII-stimulated cAMP, LANCE TR-FRET. P32245. inhibition, % at 6.5 µM. AID 540295. 360,000 tested, 0.48% active;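 active = inhibition above its plate's cutoff, the mean of tested wells on that plate plus 3 SD, cut at about 29% in these data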;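 note: 0% = Melanotan II alone and 100% = Melanotan II plus saturating MCL0020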
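Assay system: human MC4R-expressing U2OS cells; reagent: Melanotan II stimulation of cells; dosing: 6.5 µM single dose; timing: compound 30 min, challenge 1 h, detection 1 h; signal: TR-FRET cAMP assay; replicates: one well per compound, no replicates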
TLR4-MyD88 BLA: TLR4-MyD88 interaction inhibition in cells. O00206+Q99836. HeLa CL3-4 TLR4/MyD88 BLA complementation, FRET ratio. inhibition, % at 8.4 µM. 200,000 tested, 0.18% active. AID 861; in the data active = inhibition above about 25%;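 note: 0% = vehicle and 100% = reference inhibitor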
TLR9-MyD88 block: TLR9-MyD88 interaction inhibition. inhibition, % at 4.98 µM. CHO BLA complementation TLR9-MyD88, CCF4 FRET ratio. 340,000 tested, 0.21% active;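 active = inhibition above the mean over all tested compounds plus 3 SD, cut at about 21% in these data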;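 note: 0% = DMSO only wells and 100% = clavulanate BLA inhibitor control wells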
U2OS cAMP counter: U2OS forskolin cAMP inhibition counter-screen. shares compounds with MC4R antag cAMP. parental U2OS, LANCE TR-FRET. inhibition, % at 6.5 µM. 1,600 tested, 26% active. AID 602193;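 active = mean inhibition over triplicates above the low-control well mean plus 3 SD, set per campaign, cut at about 13% in these data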;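 note: signal is single emission at 671 nm which falls as cellular cAMP rises; 0% = forskolin-stimulated wells and 100% = buffer without forskolin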
MC4R cAMP antag: human MC4R cAMP antagonism confirmation | inhibition, % at 6.5 µM | MC4R-expressing cells, MTII-stimulated cAMP, TR-FRET | AID 602195 | 1,600 tested, 27% active | shares compounds with MC4R antag cAMP; in the data active = inhibition above about 29%;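 note: 0% = agonist stimulated wells alone and 100% = agonist stimulated wells plus saturating reference antagonist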
Numbers without * were called inactive; · = no result given.

SMILES	MC4R ag barr	NOD2-RIPK2 inh	MC4R antag cAMP	TLR4-MyD88 BLA	TLR9-MyD88 block	U2OS cAMP counter	MC4R cAMP antag
CC(=O)Oc1ccc(CN2C(=O)C(CCc3ccccc3)ON=C2c2cnccn2)cc1 (centres undefined)	0	-2	29*	·	·	6	13
O=c1c2c(-c3cccs3)csc2[nH]c(=S)n1-c1ccccc1	-1	-10	31*	0	-1	18*	33*
O=C(OCc1ccccc1)c1cnc(Cl)c(Cl)c1	1	11	26	·	-2	·	·
COc1ccccc1N1CCN(C(=O)CCCNC(=O)Cn2cnc3sc(C)c(C)c3c2=O)CC1	1	-11	33*	·	-5	0	-2
CS(=O)(=O)c1ccc(C(=O)NCCN2C(=O)S/C(=C\c3cccnc3)C2=O)cc1[N+](=O)[O-]	-2	2	32*	-4	15	18*	33*
Cc1ccc(S(=O)(=O)N2CCCCC2)cc1NC(=O)COC(=O)c1cc[n+]([O-])cc1	2	-4	29*	5	2	3	-4
CCn1nc(C)cc1-c1nnc(SCC(=O)Nc2ccccc2)n1CCCOC	-2	3	0	·	10	·	·
COc1ccc(Nc2nnc(SCC(=O)N3CCCC3)s2)cc1	-1	-5	4	-3	-4	·	·
Cc1cc(C)c(S(=O)(=O)CCC(C)C)c(=O)[nH]1	-1	2	3	-22	18	·	·
COc1cc2c(cc1NC(=O)CN1C(=O)NC3(CCc4ccccc43)C1=O)oc1ccccc12 (centres undefined)	0	-1	44*	7	11	2	27
Cc1ccc(NC(=O)C2CCCN2c2nn3c(=O)cc(C)nc3s2)cc1 (centres undefined)	1	-12	15	·	-4	·	·
CCN1CCN(c2ccc(S(=O)(=O)N3CCCCC3)cc2NC(=O)CC(C)c2ccccc2)CC1 (centres undefined)	0	4	4	·	-7	·	·
COc1ccccc1S(=O)(=O)N(C)C[C@H]1Oc2ncc(Br)cc2C(=O)N([C@H](C)CO)C[C@H]1C	0	-7	-6	·	2	·	·
CN(C)S(=O)(=O)c1ccc(N2CCCC2)c(C(=O)N2CCN(c3ccc([N+](=O)[O-])cc3)CC2)c1	-2	-11	34*	-3	-1	2	7
Cc1cc(C)nc(SCCC(=O)Nc2ccccc2Cl)n1	0	3	3	-18	2	·	·
CCOC(=O)C1CCN(C(=O)C2COc3ccccc3O2)CC1 (centres undefined)	-1	0	9	·	-6	·	·
CCOc1cc(/C=N/N=C(/N)c2nonc2N)cc(Br)c1OCc1ccc(Cl)cc1	1	6	14	-15	-6	·	·
COc1cccc(Cn2c(-c3nonc3N)nc3ccccc32)c1	1	7	-22	14	-2	·	·
Cc1ccc(-c2cc3ccccc3nc2N2CCOCC2)cc1	2	-4	34*	-5	·	-1	-3
O=C1NC(Cc2ccccc2)c2nc3ccc(Cl)cc3c(=O)n2-c2ncccc21 (centres undefined)	-1	-3	6	·	-2	·	·
Cc1[nH]c(C)c(S(=O)(=O)NCC(C)c2ccccc2)c1C(=O)N1CCCCC1 (centres undefined)	-2	-14	-1	·	-13	·	·
O=C(Nc1cc(F)cc(F)c1)c1sc(Cl)nc1-c1ccccc1	6	18	31*	-6	3	3	9
CCOC(=O)N(C)c1c(CC)nc2c(OCc3ccc(Cl)cc3Cl)cccn12	-3	-2	10	·	·	·	·
Cc1ccc(C)c(S(=O)(=O)NCC(=O)OCC(=O)Nc2sccc2C(N)=O)c1	-1	-4	49*	·	2	13*	33*
COc1cccc(Nc2nc(-c3sc(NC(=O)c4ccco4)nc3C)cs2)c1	-1	-20	35*	-13	0	10	20
SMILES	MC4R ag barr	NOD2-RIPK2 inh	MC4R antag cAMP	TLR4-MyD88 BLA	TLR9-MyD88 block	U2OS cAMP counter	MC4R cAMP antag
Cc1ccc(C(=O)N/N=C\c2ccc(OC(=O)c3cccc(F)c3)cc2)cn1	0	0	-7	·	-6	·	·
O=C(O)CCC(=O)N1N=C(c2ccc(Br)cc2)CC1c1cccs1 (centres undefined)	-2	-5	30*	6	1	4	6
C=CCN1C(=O)C(CC(=O)Nc2ccc(OC)cc2)SC1=Nc1ccc(S(N)(=O)=O)cc1 (centres undefined)	2	0	-1	-8	8	·	·
NC(=O)c1ccsc1NC(=O)COC(=O)CCc1ccccc1	-1	-12	9	·	6	·	·
CCCCC(=O)Nc1cccc(NC(=S)NC(=O)Cc2ccccc2)c1	1	-5	-10	-11	5	·	·
O=C(CNS(=O)(=O)c1ccccc1)NCC(=O)N1CCCCC1	-1	-8	4	·	-10	·	·
COC(=O)CNC(c1ccccc1)c1cc(Br)ccc1N (centres undefined)	2	-6	31*	·	-9	-1	3
Cc1ccccc1N(CC(=O)NC1CCCCC1)C(=O)CNC(=O)c1cccs1	2	-15	30*	·	-5	-17	-33
Nc1nc(Cl)c(C=O)c(N2CCCCC2)n1	-2	2	37*	22	-4	20*	28
C=CCn1c(O)c2ccc(C(=O)N=NC(=O)COc3ccc(OC)cc3)cc2c1O	-3	14	5	·	-4	·	·
Cc1ccc(S(=O)(=O)Nc2ccccc2-c2ccccc2NS(=O)(=O)c2ccc(C)cc2)cc1	2	-1	7	4	3	·	·
O=C(O)c1cccc(-n2c(/C=C/c3ccccc3)nc3ccccc3c2=O)c1	0	5	12	·	-10	·	·
CC(C)c1ccc(OCC(=O)NC(=S)Nc2ccc3c4c(cccc24)CC3)cc1	0	-12	38*	-2	1	20*	37*
CC(C)Sc1cc(Cl)nc(NC(=O)Nc2ccccc2)n1	-1	-3	31*	·	-11	17*	39*
COc1cc(/C=C2\SC(=S)N(CCC(=O)Nc3ccc(O)cc3)C2=O)cc(OC)c1OC	1	4	7	·	3	·	·
CS(=O)(=O)c1nc([N+](=O)[O-])nn1CCCc1ccccc1	-2	2	34*	·	-4	2	24
CCN(C(=O)CCN1C(=O)/C(=C/c2ccccc2)SC1=S)C1CCS(=O)(=O)C1 (centres undefined)	-1	5	-1	·	-12	·	·
Cc1ccc(CN(C(=O)c2ccc(Cl)c([N+](=O)[O-])c2)C2CCS(=O)(=O)C2)o1 (centres undefined)	-4	-2	37*	·	-3	19*	37*
CCN(CC)S(=O)(=O)c1ccc(N2CCOCC2)c(NC(=O)c2ccccc2F)c1	-3	-2	30*	4	9	3	18

Compound activity as filed in PubChem.
